Reference: ChEMBL document CHEMBL5352422, “Development of l-Dopa-containing diketopiperazines as blood-brain barrier shuttle” (Eur J Med Chem, 2022)
Active and inactive are the calls of the source. No cut-off for these calls is given here. Where a SMILES comes first, the peptide text is derived from it. [ ]: non-standard residue; d: D form. Dopa = N[C@@H](Cc1ccc(O)c(O)c1)C(=O)O

Tests used:
PC-12 [1] = assay: Inhibition of MPP+ induced GSH level in rat PC-12 cells at 50 uM preincubated with compound for 24 hrs followed by MPP+ treatment for 24 hrs by DTNB reagent based analysis; assay type: functional, cell-based; details: time 48.0 hrs
PC-12 [2] = assay: Inhibition of MPP+ induced ROS production in rat PC-12 cells at 50 uM preincubated with compound for 24 hrs followed by MPP+ treatment for 24 hrs by DCFH-DA staining based fluorescence method; assay type: functional, cell-based; details: time 48.0 hrs
PC-12 [3] = assay: Upregulation of Gpx expression in MPP+ induced rat PC-12 cells at 50 nM pretreated with compound for 24 hrs followed by MPP+ stimulation and measured after 6 hrs; assay type: functional, cell-based; details: time 30.0 hrs
PC-12 [4] = assay: Upregulation of xCT expression in MPP+ induced rat PC-12 cells at 50 nM pretreated with compound for 24 hrs followed by MPP+ stimulation and measured after 6 hrs; assay type: functional, cell-based; details: time 30.0 hrs
[5] = Effective permeability of compound at 500 uM incubated for 18 hrs by […] method; assay type: ADME; details: read-out: Peff
Summary of the method: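 PAMPA-BBB: donor contained compound at 500 µM final in PBS pH 7.4 with 20% v/v MeOH. Incubated 18 h. Donor and acceptor concentrations measured by HPLC; effective permeability Pe (cm/s) calculated.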

[6] = Apparent permeability of the compound across apical side to basolateral side in human Caco-2 cells measured upto 180 mins by HPLC analysis; assay type: ADME, cell-based

## N[C@@H](Cc1ccc(O)c(O)c1)C(=O)O [LEVODOPA]
PC-12 [1]
  inhibition: inactive
PC-12 [2]
  inhibition: Active
PC-12 [3]
  Activity: Active
PC-12 [4]
  Activity: Active
[5]
  Papp at 18 h, 500 µM: 0.75 ×10⁻⁶ cm/s
[6]
  Papp A→B at 3 h: 0.82 ×10⁻⁶ cm/s

## COCCc1ccc(OCC(O)CNC(C)C)cc1 (stereo not given) [METOPROLOL]
[6]
  Papp A→B at 3 h: 27.4 ×10⁻⁶ cm/s

## NC(=O)N1c2ccccc2C=Cc2ccccc21 [CARBAMAZEPINE]
[6]
  Papp A→B at 3 h: 50.3 ×10⁻⁶ cm/s

## COC(=O)[C@H](Cc1ccc(O)c(O)c1)NC(=O)[C@H](CCSC)NC(C)=O (Ac-Met-[Dopa]-OMe)
[5]
  Papp at 18 h, 500 µM: 1.42 ×10⁻⁶ cm/s
[6]
  Papp A→B at 3 h: 3.5 ×10⁻⁶ cm/s
